Results from ChEMBL document CHEMBL1122996, “Interactions of apomorphine with serum and tissue proteins” (J Med Chem, 1985).
Values joined by “and” are separate entries in the source; they are usually repeats but may differ in a detail not shown here. Identical values can stand only once.

Assays:
[1] = organism: Homo sapiens; test: Percentage binding to human plasma proteins was determined by collecting HPLC eluate at 0.01 micro g/ml concentration of compound 1 in plasma; format: cell-free
How it was run: (§1)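 Fresh plasma from fasted healthy human volunteers was spiked with 1-HCl plus [³H]-1 tracer. It was incubated 10 min at 37 °C and ultrafiltered through YMT membranes (1000g, 5 min, 37 °C). Ultrafiltrate was acidified with pH 3.0 acetate buffer containing carrier 1-HCl, argon-flushed and frozen at -15 °C. Phenyl-column HPLC was read by peak-eluate collection LSC, UV peak area, or radiochemical detection. % bound was calculated from total vs ultrafiltrate using a plasma water fraction of 0.93.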

[2] = biological target: T1, Albumin (Bos taurus, UniProt P02769); test: Covalent binding of compound to serum albumin after 1 hr when the level of [8,9-3H2]-1is 2.0 dpm *10e6; conditions: cattle
T1 sequence (P02769 whole entry): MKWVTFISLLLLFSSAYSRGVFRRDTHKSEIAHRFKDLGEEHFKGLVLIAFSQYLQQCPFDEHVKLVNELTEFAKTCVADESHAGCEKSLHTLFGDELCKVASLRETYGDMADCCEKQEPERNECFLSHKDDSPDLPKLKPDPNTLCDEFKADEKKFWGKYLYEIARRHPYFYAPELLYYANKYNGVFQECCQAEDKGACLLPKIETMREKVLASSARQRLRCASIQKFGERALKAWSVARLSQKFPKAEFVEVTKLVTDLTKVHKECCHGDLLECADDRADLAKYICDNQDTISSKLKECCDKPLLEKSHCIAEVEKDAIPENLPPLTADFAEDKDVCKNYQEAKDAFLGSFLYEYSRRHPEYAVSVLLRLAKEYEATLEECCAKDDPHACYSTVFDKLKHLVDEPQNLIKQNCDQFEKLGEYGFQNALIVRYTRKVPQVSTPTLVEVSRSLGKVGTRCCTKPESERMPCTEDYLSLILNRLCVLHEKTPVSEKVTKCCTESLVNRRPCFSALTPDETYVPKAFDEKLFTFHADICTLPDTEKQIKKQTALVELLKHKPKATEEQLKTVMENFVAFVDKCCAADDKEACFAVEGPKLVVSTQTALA
How it was run: (§2)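 BSA (32 mg) with 2 mg apomorphine HCl hemihydrate plus tritiated [8,9-3H2]apomorphine at the level stated, in pH 7.4 phosphate buffer, 2.1 mL total, incubated 1 h. Incubates were extracted twice with ethyl acetate. Protein-bound radioactivity was measured by LSC after one of three workups: perchloric acid precipitation with repeated trifluoroacetic acid-ethanol washes; Sephadex G-25 gel filtration in 1% sodium lauryl sulfate buffer; or 4-day dialysis.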

[3] = organism: Homo sapiens; test: Percentage binding to human plasma proteins was determined by measuring HPLC peak at 1.00 micro g/ml concentration in plasma; format: cell-free; how it was run: as §1
[4] = organism: Mus musculus; test: Radio activity of [3H]-l in mice kidney on 14 days; format: functional
How it was run: (§3)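 Male CD-1 mice (~35 g, n=10 per group) received apomorphine 30 mg/kg with [3H]-apomorphine (0.153 mCi/kg) ip, once or daily for 14 days. Killed 24 h after the last dose; GI tract (with contents or washed with distilled water), liver and kidney (rinsed of blood) and skeletal tissue taken. Radioactivity given as % of total dose; skeletal tissue as % dose/g wet weight.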

[5] = organism: Rattus norvegicus; test: Percentage binding to rat plasma proteins at 50.0 ug/mL concentration of the compound; format: cell-free
How it was run: (§4)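 Plasma came from male Sprague-Dawley rats (~450 g, ether, vena cava blood, lithium heparin) or from six mature female swine (jugular catheter, heparinized). It was spiked with 1-HCl (10 ng–50 µg/mL) containing 0.5 mCi/mL [³H]-1. Samples were ultrafiltered as for human plasma, and the ultrafiltrate was analysed by HPLC peak-collection LSC. N = 4.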

[6] = organism: Mus musculus; test: Radio activity accumulation in extractable reactivity in plasma brain (Excreatable reactivity) on 14 days; format: functional
How it was run: (§5)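 Male CD-1 mice (~35 g, n=10 per group) given apomorphine 30 mg/kg fortified with [3H]-apomorphine (0.153 mCi/kg) ip, either once or daily for 14 days. Sampled 24 h after the last dose: plasma from infraorbital sinus (extractable and nonextractable radioactivity) and brain regions (striatum, cerebellum, forebrain without striatum). Radioactivity expressed as µg apomorphine equivalent per mL or per g […].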

[7] = organism: Mus musculus; test: Ratio of accumulation of radioactivity from 14 to 1 day in liver; format: functional
How it was run: (§6)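 Male CD-1 mice (~35 g, 10 per group) received 1 at 30 mg/kg ip with [³H]-1 (0.153 mCi/kg), once or daily for 14 days, with free access to food and water. At 24 h after the last dose, plasma (infraorbital sinus), brain regions, kidney, liver and GI tract were taken for radioactivity counting. The accumulation ratio is radioactivity after 14 doses divided by radioactivity after 1 dose.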

[8] = organism: Rattus norvegicus; test: Percentage binding to rat plasma proteins at 0.10 ug/mL concentration of the compound; format: cell-free; how it was run: as §4
[9] = organism: Mus musculus; test: Radio activity of [3H]-l in mice GI tract with its contents on day 1; format: functional, Gastrointestinal tract; how it was run: as §3
[10] = biological target: T1, Albumin; test: (§7) Covalent binding of compound to serum albumin after 1 hr when the level of [8,9-3H2]-1is 2.6 dpm *10e6; conditions: cattle; how it was run: as §2
[11] = organism: Homo sapiens; test: Percentage binding to human plasma proteins was determined by measuring HPLC peak at 0.10 micro g/ml concentration of compound 1 in plasma; format: cell-free; how it was run: as §1
[12] = biological target: T1, Albumin; test: Covalent binding of compound to serum albumin after 1 hr when the level of [8,9-3H2]-1is 2.3 dpm *10e6; conditions: cattle; how it was run: as §2
[13] = organism: Sus scrofa; test: Percentage binding to swine plasma proteins at 20.0 ug/mL concentration of the compound; format: cell-free; how it was run: as §4
[14] = organism: Mus musculus; test: Radio activity covalently bound to plasma of mouse brain; format: functional
How it was run: (§8)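 Male CD-1 mice (~35 g, n=10) given apomorphine 30 mg/kg with [3H]-apomorphine (0.153 mCi/kg) ip daily for 14 days, killed 24 h after the last dose. Plasma from infraorbital sinus; brain split into striatum, cerebellum, forebrain without striatum. Protein-bound radioactivity expressed as µg/g protein (albumin equivalent; plasma µg/mL) and as % of total tissue radioactivity.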

[15] = organism: Mus musculus; test: Ratio of accumulation of radioactivity from 14 to 1 day in plasma contents; format: functional; how it was run: as §6
[16] = organism: Rattus norvegicus; test: Percentage binding to rat plasma proteins at 0.01 ug/mL concentration of the compound; format: cell-free; how it was run: as §4
[17] = organism: Mus musculus; test: Radio activity of [3H]-l in washed mice GI tract on 14 days; format: functional, Gastrointestinal tract; how it was run: as §3
[18] = biological target: T1, Albumin; test: as §7; conditions: cattle; how it was run: as §2; remark: listed apart in the source
[19] = organism: Mus musculus; test: Radio activity accumulation in plasma (Excreatable reactivity) on 14 days; format: functional; how it was run: as §5
[20] = organism: Mus musculus; test: Radio activity accumulation in nonextractable radioactivity in plasma brain striatum (Excreatable reactivity) on day 1; format: functional; how it was run: as §5
[21] = organism: Mus musculus; test: Radio activity accumulation in nonextractable radioactivity in striatum (Excreatable reactivity) on 14 days; format: functional; how it was run: as §5
[22] = biological target: T1, Albumin; test: Covalent binding of compound to serum albumin after 1 hr when the level of [8,9-3H2]-1is 2.7 dpm *10e6; conditions: cattle; how it was run: as §2
[23] = organism: Mus musculus; test: Radio activity accumulation in cerebellum (Excreatable reactivity) on day 1; format: functional; how it was run: as §5
[24] = biological target: T1, Albumin; test: Covalent binding of compound to serum albumin after 1 hr when the level of [8,9-3H2]-1is 2.2 dpm *10e6 expressed as mol of drug/mol of serum albumin; conditions: cattle; how it was run: as §2
[25] = organism: Rattus norvegicus; test: Percentage binding to rat plasma proteins at 10.0 ug/mL concentration of the compound; format: cell-free; how it was run: as §4
[26] = organism: Mus musculus; test: Percentage of covalently bound total in plasma of mouse; format: functional; how it was run: as §8
[27] = organism: Mus musculus; test: Radio activity accumulation in plasma (Excreatable reactivity) on day 1; format: functional; how it was run: as §5
[28] = biological target: T1, Albumin; test: Covalent binding of compound to serum albumin after 1 hr when the level of [8,9-3H2]-1is 2.2 dpm *10e6; conditions: cattle; how it was run: as §2
[29] = organism: Mus musculus; test: Ratio of accumulation of radioactivity from 14 to 1 day in GI tract with its contents; format: functional, Gastrointestinal tract; how it was run: as §6
[30] = organism: Mus musculus; test: Radio activity of [3H]-l in mice kidney on day 1; format: functional; how it was run: as §3
[31] = organism: Mus musculus; test: Radio activity of [3H]-l in mice liver on 14 days; format: functional; how it was run: as §3
[32] = biological target: T1, Albumin; test: Covalent binding of compound to serum albumin after 1 hr when the level of [8,9-3H2]-1is 2.6 dpm *10e6 expressed as mol of drug/mol of serum albumin; conditions: cattle; how it was run: as §2
[33] = organism: Homo sapiens; test: Percentage binding to human plasma proteins was determined by measuring HPLC peak with radiochemical detection at 1.0 micro g/ml concentration in plasma; format: cell-free; how it was run: as §1
[34] = organism: Mus musculus; test: Radio activity of [3H]-l in mice in GI tract with its contents on 14 days; format: functional, Gastrointestinal tract; how it was run: as §3
[35] = organism: Sus scrofa; test: Percentage binding to swine plasma proteins at 1.00 ug/mL concentration of the compound; format: cell-free; how it was run: as §4

`CN1CCc2cccc3c2[C@H]1Cc1ccc(O)c(O)c1-3` [APOMORPHINE] gave a Binding [1] of 96.8%, a Binding [2] of 4848 dpm mg-1 and a Binding [3] of 96.6%. The Amount [4] was 0.331%, the Binding [5] was 89.1% and the Accumulation [6] was 1.42 µg/mL. It also gave a Ratio [7] of 2.6, a Binding [8] of 90.4% and an Amount [9] of 1.48%. For the same compound, the Binding [10] was 8238 dpm mg-1 and 9938 dpm mg-1, the Binding [11] was 96.6% and the Binding [12] was 6215 dpm mg-1. It also gave a Binding [13] of 86.2%, a Binding [14] of 0.68 µg/mL and a Ratio [15] of 2.6. The Binding [16] was 91.3%, the Amount [17] was 0.558% and the Binding [18] was 9063 dpm mg-1. The Accumulation [19] was 1.42 µg/mL, the Accumulation [20] was 21.4 µg/g and the Accumulation [21] was 56.9 µg/g. For the same compound, the Binding [22] was 8465 dpm mg-1 and 12693 dpm mg-1, the Accumulation [23] was 20 µg/g and the Binding [24] was 2.1 M of drug (M of BSA)-1. It also gave a Binding [25] of 90.7%, a Binding [26] of 2.88% and an Accumulation [27] of 0.561 µg/mL. The Binding [28] was 3850 dpm mg-1, the Ratio [29] was 2.7 and the Amount [30] was 0.107%. The Amount [31] was 0.99%, the Binding [32] was 4 M of drug (M of BSA)-1 and 4.8 M of drug (M of BSA)-1 and 4.4 M of drug (M of BSA)-1 and the Binding [33] was 94.9%. For the same compound, the Amount [34] was 4.01% and the Binding [35] was 93.5%.
